This is a sample that favours compounds with a hit; in the whole collection about 3.7% have one here.
DENV2 CPE rescue: DENV2-induced cell death inhibition | CPE inhibition, % at 9.99 µM | 1.7% of 350,000 active | DENV2-infected cells, cytopathic effect rescue, plate reader; in the data active = CPE inhibition above about 20%, passing the limit was not always enough; inconclusive = no clear call, values can overlap the other calls; tested in BHK-21 cells;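 also: 0% = median of neutral control wells and 100% = median of positive control wells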
CFTR F508del cor: CFTR F508del correction in bronchial cells. CFBE cells, YFP halide quenching; stimulated with forskolin plus potentiator P3; % fluorescence drop versus neutral controls. AID 720511. activity (quench increase), % at 7.58 µM. 0.36% of 350,000 active;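 active = mean added fluorescence quench of at least 8% versus neutral control, with both replicates also reaching 8%; inconclusive = only one of the mean or replicate conditions met; inactive = mean below 8% and not both replicates reaching 8%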;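 also: cells transiently co-express mutant CFTR-F508del with the halide-sensitive YFP; corrector assay measuring rescue of mutant channel to the surface after 24 h compound exposure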
ERAP1 HTS inh: ERAP1 (human) enzyme inhibition; Q9NZ08; recombinant ERAP1, Leu-AMC fluorescence, 60 min; inhibition, % at 10.7 µM; 0.15% of 340,000 active;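 active = mean replicate inhibition of at least 30%, or all replicates individually reaching that 30% level; inactive = mean below 30% and not every replicate reaching it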;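 also: 0% = neutral control wells and 100% = L-leucinethiol positive control wells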
E-selectin induc: E-selectin induction on HUVECs | HUVEC E-selectin immunofluorescence imaging; normalized: neutral wells 0, TNF-alpha wells 100 | AID 686992 | 0.37% of 260,000 active | activation, % at 7.58 µM | P16581;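 active = mean E-selectin-positive cell signal at least 10% of the positive control, reached in at least 60% of replicates, without over 20% cell loss; inconclusive = no rule given, readout overlaps actives, possibly toxicity-flagged; inactive = the rest, including those meeting only one limit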
Target sequence (P16581 whole entry, looked up): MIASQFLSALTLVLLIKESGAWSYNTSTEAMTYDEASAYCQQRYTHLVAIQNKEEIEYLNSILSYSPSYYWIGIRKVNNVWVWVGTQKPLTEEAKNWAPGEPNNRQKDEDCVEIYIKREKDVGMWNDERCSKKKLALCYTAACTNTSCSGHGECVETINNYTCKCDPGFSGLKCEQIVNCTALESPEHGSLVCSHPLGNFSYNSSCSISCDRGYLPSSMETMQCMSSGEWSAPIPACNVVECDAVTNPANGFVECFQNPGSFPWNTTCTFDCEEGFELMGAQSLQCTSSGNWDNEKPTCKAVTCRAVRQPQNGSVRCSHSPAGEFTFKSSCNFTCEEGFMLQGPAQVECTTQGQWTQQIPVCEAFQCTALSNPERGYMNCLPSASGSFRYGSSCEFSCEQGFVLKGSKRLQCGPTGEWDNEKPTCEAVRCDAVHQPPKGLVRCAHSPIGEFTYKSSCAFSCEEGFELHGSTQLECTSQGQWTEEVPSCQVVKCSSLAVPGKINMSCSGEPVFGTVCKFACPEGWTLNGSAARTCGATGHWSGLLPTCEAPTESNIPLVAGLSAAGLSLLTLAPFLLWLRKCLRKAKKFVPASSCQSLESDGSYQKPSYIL
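Read-out: % PE-positive cells | Test system: HUVEC | Doses: One compound dose added by pin transfer | Buffer or medium: EGM-2 over gelatin coat | Signal: Immunofluorescence imaging | Benchmarks: TNF-alpha, DMSO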
FGF22 binding: shifts melting point of recombinant human FGF22 | Q9HCT0 | recombinant FGF22 thermal shift, SYPRO orange fluorescence; percent of sucrose octasulfate shift, DMSO zero | activity (Tm shift, normalised), % at 9.99 µM | 1.5% of 340,000 active;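 active = mean Tm shift, scaled 0 neutral to 100 positive control, at about 1.3% or above, every replicate too, limit read from the data; inconclusive = no clear call, values can overlap the other calls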
The depositor's hits bear a star; ? = inconclusive; / = no result shown; ! = a repeat was not active.

SMILES	DENV2 CPE rescue	CFTR F508del cor	ERAP1 HTS inh	E-selectin induc	FGF22 binding
Cc1cc(-c2onc(C)c2C(=O)Oc2ccc(Cl)cc2)no1	73*	-4	-5	/	0
O=C(CC(=O)c1cccc([N+](=O)[O-])c1)Nc1ccccc1Cl	7	-1	-3	/	44*
CO[C@@H](CN(C)S(=O)(=O)c1ccc(C)cc1)[C@H](C)CN([C@@H](C)CO)S(=O)(=O)c1cccc(Cl)c1	-3	11*	0	0	0
CCOc1ccc(N2CC(O)(c3cccs3)[N+]3=C2CCCC3)cc1 (stereo unspecified)	-5	5	0	/	0
CC(C)c1cn(CC[C@@H]2CC[C@@H](NC(=O)Nc3cc(Cl)cc(Cl)c3)[C@H](CO)O2)nn1	1	2	2	0	1
CC(C)NC(=O)Nc1ccc2c(c1)C(=O)N([C@@H](C)CO)C[C@H](C)[C@@H](CN(C)Cc1ccc(C(=O)O)cc1)OCCCC[C@@H](C)O2	-4	-2	-2	0	1
Cc1ccc(S(=O)(=O)N(C)C(=O)NC(=O)NS(=O)(=O)c2ccccc2)cc1	-1	-1	-4	/	44*
CNC[C@H]1Oc2cc(C#Cc3ccc(OC)cc3)ccc2S(=O)(=O)N([C@@H](C)CO)C[C@@H]1C	33*	-2	-1	-2	0
O=C(/C=C/c1ccc2c(c1)OCO2)Nc1ccc(Cl)cn1	/	3	-1	/	0
Cc1nn(-c2ccc(Cl)cc2)c(=O)c2ccccc12	-6	-1	0	/	42
COc1cccc(NC(=O)COc2coc(CN3CCN(c4ccccc4)CC3)cc2=O)c1	-10	-2	3	/	0
O=C(Nc1ccc(S(=O)(=O)N2CCCCC2c2cccnc2)cc1)c1c(F)cccc1F (stereo unspecified)	-8	3	-2	/	44*
Cc1ccc(CNC(=O)CCc2c(C)[nH]c(=O)c(C#N)c2C)cc1	?	4	2	/	0
Cc1ccc(S(=O)(=O)Nc2ccc3c(c2)C(=O)N([C@H](C)CO)C[C@H](C)[C@H](CN(C)C(=O)c2ccccc2)OCCCC[C@H](C)O3)cc1	-3	3	-2	/	/
COc1ccc(S(=O)(=O)Nc2ccc3c(c2)C(=O)N([C@@H](C)CO)C[C@H](C)[C@@H](CN(C)C(=O)CCCN(C)C)OCCCC[C@H](C)O3)cc1	-4	1	-11	0	0
Cc1ccc(-c2cnc3c(c2)C(=O)N([C@@H](C)CO)C[C@@H](C)[C@H](CN(C)C(=O)Cc2ccccc2)O3)cc1	-6	-2	-2	0	0
Nc1ccc(N2C(=O)c3ccccc3C2=O)c(Cl)c1	39*	0	2	0	0
C[C@@H]1CN([C@H](C)CO)C(=O)c2cc(C#Cc3ccccc3F)cnc2O[C@H]1CN(C)S(C)(=O)=O	-1	/	0	0	0
Cc1ccc(S(=O)(=O)N(C)C[C@H]2OCCCC[C@@H](C)Oc3ccc(NC(=O)NC(C)C)cc3C(=O)N([C@H](C)CO)C[C@@H]2C)cc1	72*	0	-1	0	/
COc1cc(C(=O)N=c2sccn2C)c([N+](=O)[O-])cc1OC	4	1	45*	0	0
NNC(=O)c1ccc(CN2C(=O)c3cccc4cccc2c34)cc1	5	4	3	/	44*
CCCCNC(=O)CN1C(=O)NC(CCc2ccccc2)C1=O (stereo unspecified)	-3	-3	6	2	43*
COc1ccccc1CN1[C@H](CO)[C@H]2c3ccccc3N(C(=O)C3CCCCC3)C[C@H]21	-2	-1	-4	0	-1
O=C(N[C@H]1CC[C@H](CCNS(=O)(=O)c2ccc(F)cc2)O[C@@H]1CO)C1CCCC1	32*	-3	-1	-1	0
Cc1ccccc1S(=O)(=O)NCC[C@H]1CC[C@H](NC(=O)C2CCCC2)[C@@H](CO)O1	8	0	1	0	0
SMILES	DENV2 CPE rescue	CFTR F508del cor	ERAP1 HTS inh	E-selectin induc	FGF22 binding
O=C(NC1CCCCC1)C(c1ccccc1)n1c(=O)c(-c2cc3ccccc3[nH]2)nc2ccccc21 (stereo unspecified)	-6	1	-1	0	35*
O=C(NCCc1c[nH]c2ccccc12)/C(=C\c1cccnc1)NC(=O)c1ccccc1Br	41*	-1	-3	14	0
O=C(NCCOc1ccccc1)C1CCN(C(=O)Nc2ccccc2)CC1	-3	4	-1	0	1
CC(C)NC(=O)N(C)C[C@@H]1OCCCC[C@@H](C)Oc2ccc(NC(=O)Nc3ccc(F)cc3)cc2C(=O)N([C@H](C)CO)C[C@@H]1C	48*!	-2	-2	1	1
CCCN(C)C[C@H]1OCCCC[C@H](C)Oc2ccc(NS(=O)(=O)c3c(C)noc3C)cc2C(=O)N([C@@H](C)CO)C[C@H]1C	32*	-3	-4	0	1
CCC(=O)N1CCCCN2[C@H](CO)[C@@H](c3ccc(-c4ccc(F)cc4)cc3)[C@@H]2C1	-12	-1	0	0	0
Cc1cccc(NC(=O)NCc2ccc3c(c2)cc(C)n3C)c1	9	0	0	56*	0
Cn1c(C(=O)c2ccccc2)nc2ccccc21	?	-2	2	/	0
O=C(C[C@@H]1CC[C@H]2[C@@H](COC[C@H](O)CN2Cc2cccc(C(F)(F)F)c2)O1)NCc1ccc(Cl)cc1	-3	-1	1	0	0
CC(=NNC(=O)c1ccncc1)c1ccccc1Cl	-7	-2	-2	0	0
CO[C@@H]1CN(C)C(=O)c2cc(NC(=O)c3ccc4c(c3)OCO4)ccc2OC[C@H](C)NC[C@H]1C	-5	-1	4	0	/
C[C@@H]1CCCCO[C@H](CN(C)S(=O)(=O)c2cccs2)[C@H](C)CN([C@@H](C)CO)C(=O)c2cc(NC(=O)Cc3ccccc3)ccc2O1	?	-2	/	0	0
O=S(=O)(Cc1cc(N2CCOCC2)nc(-c2ccccn2)n1)c1ccccc1	33*	-1	2	/	0
CN(Cc1ccccc1)S(=O)(=O)c1cccc2nsnc12	-2	4	1	9	44*
CCCC#Cc1cnc2c(c1)C(=O)N([C@@H](C)CO)C[C@H](C)[C@H](CN(C)C(=O)NC1CCCC1)O2	8	/	-1	0	0
C[C@@H]1CCCCO[C@H](CN(C)CC2CCCCC2)[C@H](C)CN([C@H](C)CO)C(=O)c2cc(NC(=O)Nc3cccc4ccccc34)ccc2O1	-4	-2	-3	4	1.3*
COCC1CCN(Cc2nc(-c3ccc(OC)cc3)no2)CC1	-1	3	2	0	43*
C[C@@H]1CN([C@@H](C)CO)C(=O)Cc2cc(NC(=O)Nc3cccc4ccccc34)ccc2O[C@@H]1CN(C)S(=O)(=O)c1ccc(Cl)cc1	8	1	-1	0	0
C[C@@H]1CN([C@@H](C)CO)C(=O)c2cc(NC(=O)NC3CCCCC3)ccc2O[C@@H](C)CCCCO[C@@H]1CN(C)C(=O)Nc1ccc2c(c1)OCO2	-11	-4	/	0	0
C[C@H](CO)N1C[C@H](C)[C@H](CN(C)Cc2ccc(C(F)(F)F)cc2)Oc2ccc(NC(=O)Nc3cccc4ccccc34)cc2CC1=O	42*	0	1	/	0

Source: PubChem BioAssay
